Reference: ChEMBL document CHEMBL1667806, “Synthesis and evaluation of anti-tubercular activity of new dithiocarbamate sugar derivatives” (2011)
In brackets after ≈: the same amount, converted by molar mass.

Legend:
[1] = tested on: Mycobacterium tuberculosis; test: Antimycobacterial activity against Mycobacterium tuberculosis H37Rv; assay type: functional
[2] = microbe, parasite or virus in culture; assay type: functional, Mycobacterium bovis BCG str. Tokyo 172; settings: Mycobacterium tuberculosis variant bovis BCG
[3] = tested on: Mycolicibacterium smegmatis; test: microbe, parasite or virus in culture; assay type: functional; settings: JATA 64.01
[4] = microbe, parasite or virus in culture; assay type: functional, Mycobacterium avium subsp. hominissuis; settings: Mycobacterium avium, 104
Mycobacterium avium = test: microbe, parasite or virus in culture; assay type: functional, Mycobacterium avium subsp. avium ATCC 25291; settings: ATCC 2529
Staphylococcus aureus [5] = test: Antimicrobial activity against Staphylococcus aureus; assay type: functional
Staphylococcus aureus [6] = test: microbe, parasite or virus in culture; assay type: functional; settings: 873
Escherichia coli [7] = test: Antimicrobial activity against Escherichia coli DH5alpha; assay type: functional; settings: DH5[alpha]
Staphylococcus aureus [8] = test: Antimicrobial activity against drug-sensitive Staphylococcus aureus 209PJC-1; assay type: functional
Staphylococcus aureus [9] = test: Antimicrobial activity against drug-sensitive Staphylococcus aureus RN4220; assay type: functional
Staphylococcus aureus [10] = test: Antimicrobial activity against methicillin-resistant Staphylococcus aureus MF490; assay type: functional
Enterococcus faecalis [11] = test: Antimicrobial activity against AGs-resistant Enterococcus faecalis ATCC 19433; assay type: functional
Enterococcus faecalis [12] = test: Antimicrobial activity against AGs-resistant Enterococcus faecalis ATCC 19434; assay type: functional
Escherichia coli [13] = test: Antimicrobial activity against drug-sensitive Escherichia coli JM109; assay type: functional
Klebsiella pneumoniae = test: Antibacterial activity against […] Klebsiella pneumoniae ATCC BAA-1705; assay type: functional
Pseudomonas aeruginosa = test: Antibacterial activity against drug-sensitive Pseudomonas aeruginosa PAO1; assay type: functional
[14] = tested on: Mycobacterium tuberculosis; test: Antimycobacterial activity against drug-sensitive Mycobacterium tuberculosis isolate 1; assay type: functional
[15] = tested on: Mycobacterium tuberculosis; test: Antimycobacterial activity against drug-sensitive Mycobacterium tuberculosis isolate 2; assay type: functional
How it was run: (§1)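 MIC by broth dilution in Middlebrook 7H9 broth supplemented with albumin, dextrose and catalase.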

[16] = tested on: Mycobacterium tuberculosis; test: Antimycobacterial activity against drug-sensitive Mycobacterium tuberculosis isolate 3; assay type: functional; how it was run: as §1
[17] = tested on: Mycobacterium tuberculosis; test: Antimycobacterial activity against drug-sensitive Mycobacterium tuberculosis isolate 4; assay type: functional; how it was run: as §1
[18] = tested on: Mycobacterium tuberculosis; test: Antimycobacterial activity against drug-sensitive Mycobacterium tuberculosis isolate 5; assay type: functional; how it was run: as §1
[19] = tested on: Mycobacterium tuberculosis; test: Antimycobacterial activity against drug-sensitive Mycobacterium tuberculosis isolate 6; assay type: functional; how it was run: as §1
[20] = tested on: Mycobacterium tuberculosis; test: Antimycobacterial activity against drug-sensitive Mycobacterium tuberculosis isolate 7; assay type: functional; how it was run: as §1
[21] = tested on: Mycobacterium tuberculosis; test: Antimycobacterial activity against drug-sensitive Mycobacterium tuberculosis isolate 8; assay type: functional; how it was run: as §1
[22] = tested on: Mycobacterium tuberculosis; test: Antimycobacterial activity against drug-sensitive Mycobacterium tuberculosis isolate 9; assay type: functional; how it was run: as §1
[23] = tested on: Mycobacterium tuberculosis; test: Antimycobacterial activity against drug-sensitive Mycobacterium tuberculosis isolate 10; assay type: functional; how it was run: as §1
[24] = tested on: Mycobacterium tuberculosis; test: Antimycobacterial activity against drug-sensitive Mycobacterium tuberculosis isolate 11; assay type: functional; how it was run: as §1
[25] = tested on: Mycobacterium tuberculosis; test: Antimycobacterial activity against drug-sensitive Mycobacterium tuberculosis isolate 12; assay type: functional; how it was run: as §1
[26] = tested on: Mycobacterium tuberculosis; test: Antimycobacterial activity against drug-sensitive Mycobacterium tuberculosis isolate 13; assay type: functional; how it was run: as §1
[27] = tested on: Mycobacterium tuberculosis; test: Antimycobacterial activity against drug-sensitive Mycobacterium tuberculosis isolate 14; assay type: functional; how it was run: as §1
[28] = tested on: Mycobacterium tuberculosis; test: Antimycobacterial activity against drug-sensitive Mycobacterium tuberculosis isolate 15; assay type: functional; how it was run: as §1
[29] = tested on: Mycobacterium tuberculosis; test: Antimycobacterial activity against drug-sensitive Mycobacterium tuberculosis isolate 16; assay type: functional; how it was run: as §1
[30] = tested on: Mycobacterium tuberculosis; test: Antimycobacterial activity against drug-sensitive Mycobacterium tuberculosis isolate 17; assay type: functional; how it was run: as §1
[31] = tested on: Mycobacterium tuberculosis; test: Antimycobacterial activity against drug-sensitive Mycobacterium tuberculosis isolate 18; assay type: functional; how it was run: as §1
[32] = tested on: Mycobacterium tuberculosis; test: Antimycobacterial activity against drug-sensitive Mycobacterium tuberculosis isolate 19; assay type: functional; how it was run: as §1
[33] = tested on: Mycobacterium tuberculosis; test: Antimycobacterial activity against drug-sensitive Mycobacterium tuberculosis isolate 20; assay type: functional; how it was run: as §1

With `S=C([S-])N(c1c[nH]cn1)c1c[nH]cn1.[Na+]` the MIC [1] was 6.25 µg/mL, the MIC [2] was 12.5 µg/mL and the MIC [3] was greater than 100 µg/mL.
Work on `CC(=O)N[C@@H]1[C@@H](O)[C@H](O)[C@@H](CO)O[C@H]1SC(=S)N1CCCC1` yielded an MIC [1] of 6.25 µg/mL (≈ 17.8 µM), an MIC [2] of 12.5 µg/mL (≈ 35.7 µM) and an MIC [4] of 100 µg/mL (≈ 285 µM). It also gave an MIC (Mycobacterium avium) of 50 µg/mL (≈ 143 µM), an MIC (Staphylococcus aureus [5]) greater than 100 µg/mL and an MIC (Staphylococcus aureus [6]) greater than 100 µg/mL. The MIC (Escherichia coli [7]) was greater than 100 µg/mL, the MIC (Staphylococcus aureus [8]) was greater than 128 µg/mL and the MIC (Staphylococcus aureus [9]) was greater than 128 µg/mL. For the same compound, the MIC (Staphylococcus aureus [10]) was greater than 128 µg/mL, the MIC (Enterococcus faecalis [11]) was greater than 128 µg/mL and the MIC (Enterococcus faecalis [12]) was greater than 128 µg/mL. For the same compound, the MIC (Escherichia coli [13]) was greater than 128 µg/mL, the MIC (Klebsiella pneumoniae) was greater than 128 µg/mL and the MIC (Pseudomonas aeruginosa) was greater than 128 µg/mL. For the same compound, the MIC [14] was 6.25 µg/mL (≈ 17.8 µM), the MIC [15] was 6.25 µg/mL (≈ 17.8 µM) and the MIC [16] was 6.25 µg/mL (≈ 17.8 µM). The MIC [17] was 6.25 µg/mL (≈ 17.8 µM), the MIC [18] was 6.25 µg/mL (≈ 17.8 µM) and the MIC [19] was 6.25 µg/mL (≈ 17.8 µM). It also gave an MIC [20] of 12.5 µg/mL (≈ 35.7 µM), an MIC [21] of 12.5 µg/mL (≈ 35.7 µM) and an MIC [22] of 6.25 µg/mL (≈ 17.8 µM). It also gave an MIC [23] of 6.25 µg/mL (≈ 17.8 µM), an MIC [24] of 6.25 µg/mL (≈ 17.8 µM) and an MIC [25] of 6.25 µg/mL (≈ 17.8 µM). For the same compound, the MIC [26] was 12.5 µg/mL (≈ 35.7 µM), the MIC [27] was 6.25 µg/mL (≈ 17.8 µM) and the MIC [28] was 6.25 µg/mL (≈ 17.8 µM). The MIC [29] was 6.25 µg/mL (≈ 17.8 µM), the MIC [30] was 6.25 µg/mL (≈ 17.8 µM) and the MIC [31] was 6.25 µg/mL (≈ 17.8 µM). It also gave an MIC [32] of 6.25 µg/mL (≈ 17.8 µM) and an MIC [33] of 12.5 µg/mL (≈ 35.7 µM).
With `CCC(=O)N[C@@H]1[C@@H](O)[C@H](O)[C@@H](CO)O[C@H]1SC(=S)N(C)C` the MIC [1] was 50 µg/mL (≈ 148 µM).
`CN(C)C(=S)S[C@@H]1O[C@H](CO)[C@@H](O)[C@H](O)[C@H]1NC(=O)C1CC1` showed an MIC [1] of 50 µg/mL (≈ 143 µM).
`CN(C)C(=S)S[C@@H]1O[C@H](CO)[C@@H](O)[C@H](O)[C@H]1NC(=O)c1ccccc1` showed an MIC [1] of 100 µg/mL (≈ 259 µM).
For `CCCCCCCCCCCCCCCCCC(=O)N[C@@H]1[C@@H](O)[C@H](O)[C@@H](CO)O[C@H]1SC(=S)N(C)C`, the MIC [1] was 100 µg/mL (≈ 182 µM).
Compound `CN(C)C(=S)S[C@@H]1O[C@H](CO)[C@@H](O)[C@H](O)[C@H]1N` has an MIC [1] of 50 µg/mL (≈ 177 µM).
Compound `CC(=O)N[C@@H]1[C@@H](O)[C@H](O)[C@@H](CO)O[C@H]1SC(=S)N(C)C` has an MIC [1] of 25 µg/mL (≈ 77.1 µM), an MIC [2] of 31.3 µg/mL (≈ 96.5 µM) and an MIC [4] greater than 100 µg/mL. It also gave an MIC (Mycobacterium avium) greater than 100 µg/mL, an MIC (Staphylococcus aureus [5]) greater than 100 µg/mL and an MIC (Staphylococcus aureus [6]) greater than 100 µg/mL. It also gave an MIC (Escherichia coli [7]) greater than 100 µg/mL.
With `NCC[C@H](O)C(=O)N[C@@H]1C[C@H](N)[C@@H](O[C@H]2O[C@H](CN)[C@@H](O)[C@H](O)[C@H]2O)[C@H](O)[C@H]1O[C@H]1O[C@H](CO)[C@@H](O)[C@H](N)[C@H]1O` [AMIKACIN] the MIC (Staphylococcus aureus [8]) was 0.5 µg/mL (≈ 0.854 µM), the MIC (Staphylococcus aureus [9]) was 4 µg/mL (≈ 6.83 µM) and the MIC (Staphylococcus aureus [10]) was greater than 128 µg/mL. It also gave an MIC (Enterococcus faecalis [11]) greater than 128 µg/mL, an MIC (Enterococcus faecalis [12]) of 32 µg/mL (≈ 54.6 µM) and an MIC (Escherichia coli [13]) of 0.5 µg/mL (≈ 0.854 µM). For the same compound, the MIC (Klebsiella pneumoniae) was 32 µg/mL (≈ 54.6 µM) and the MIC (Pseudomonas aeruginosa) was 2 µg/mL (≈ 3.42 µM).
`CC1(C)S[C@@H]2[C@H](NC(=O)[C@H](N)c3ccccc3)C(=O)N2[C@H]1C(=O)O` [AMPICILLIN] gave an MIC [1] of 12.5 µg/mL (≈ 35.8 µM), an MIC [2] of 12.5 µg/mL (≈ 35.8 µM) and an MIC (Staphylococcus aureus [5]) of 50 µg/mL (≈ 143 µM). The MIC (Staphylococcus aureus [6]) was greater than 100 µg/mL and the MIC (Escherichia coli [7]) was greater than 100 µg/mL.
`O=C(O)c1cn(C2CC2)c2cc(N3CCNCC3)c(F)cc2c1=O` [CIPROFLOXACIN] showed an MIC [1] of 0.39 µg/mL (≈ 1.18 µM), an MIC [2] of 0.1 µg/mL (≈ 0.302 µM) and an MIC [4] of 0.39 µg/mL (≈ 1.18 µM). The MIC (Mycobacterium avium) was 1.56 µg/mL (≈ 4.71 µM) and the MIC (Staphylococcus aureus [5]) was 0.2 µg/mL (≈ 0.604 µM).
